In ChEMBL document CHEMBL1149705, “Synthesis and antimicrobial evaluation of new chalcones containing piperazine or 2,5-dichlorothiophene moiety” (2007):
Converted amounts (≈) assume the structure as drawn.

Columns and labels:
Type in all cases: functional
Pichia kudriavzevii [1] = experiment: Antifungal activity against Candida krusei GO3 at 250 ug/ml after 48 hrs by agar well diffusion technique; conditions: read-out: IZ
Candida albicans [2] = experiment: Antifungal activity against Candida albicans at 250 ug/ml after 48 hrs by agar well diffusion technique; conditions: read-out: IZ
Klebsiella pneumoniae = experiment: Antibacterial activity against Klebsiella pneumoniae at 250 ug/ml after 48 hrs by agar well diffusion technique; conditions: read-out: IZ
Method in brief: (§1)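 Cup-plate agar well diffusion on nutrient agar, set for 1–1.5 h. Cups of 10 mm were bored with a sterile cork borer, and test solution was added by sterile syringe. Plates were incubated at 37 °C for 48 h. The read-out was inhibition zone diameter in mm, graded 0–6 mild, 7–13 moderate and 14–26 efficacy. Ciprofloxacin was the standard; 10% DMSO served as solvent control.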

Proteus vulgaris = experiment: Antibacterial activity against Proteus vulgaris at 250 ug/ml after 48 hrs by agar well diffusion technique; conditions: read-out: IZ; method in brief: as §1
Escherichia coli = experiment: Antibacterial activity against Escherichia coli ESS 2231 at 250 ug/ml after 48 hrs by agar well diffusion technique; conditions: read-out: IZ; method in brief: as §1
Aspergillus fumigatus = experiment: Antifungal activity against Aspergillus fumigatus at 250 ug/ml after 48 hrs by agar well diffusion technique; conditions: read-out: IZ; method in brief: as §1
Candida albicans [3] = experiment: Antifungal activity against Candida albicans after 48 hrs by agar well diffusion technique
Nakaseomyces glabratus [4] = experiment: Antifungal activity against Candida glabrata HO3 at 250 ug/ml after 48 hrs by agar well diffusion technique; conditions: read-out: IZ
Pichia kudriavzevii [5] = experiment: Antifungal activity against Candida krusei GO3 after 48 hrs by agar well diffusion technique
Staphylococcus aureus = experiment: Antibacterial activity against Staphylococcus aureus 209p at 250 ug/ml after 48 hrs by agar well diffusion technique; conditions: read-out: IZ; method in brief: as §1
Nakaseomyces glabratus [6] = experiment: Antifungal activity against Candida glabrata HO3 after 48 hrs by agar well diffusion technique

SMILES	MIC50 (Candida albicans [3]) [µg/mL]	MIC50 (Pichia kudriavzevii [5]) [µg/mL]	MIC50 (Nakaseomyces glabratus [6]) [µg/mL]	zone of inhibition at 250 µg/mL (Pichia kudriavzevii [1]) [mm]	zone of inhibition at 250 µg/mL (Candida albicans [2]) [mm]	zone of inhibition at 250 µg/mL (Klebsiella pneumoniae) [mm]	zone of inhibition at 250 µg/mL (Proteus vulgaris) [mm]	zone of inhibition at 250 µg/mL (Escherichia coli) [mm]	zone of inhibition at 250 µg/mL (Aspergillus fumigatus) [mm]	zone of inhibition at 250 µg/mL (Nakaseomyces glabratus [4]) [mm]	zone of inhibition at 250 µg/mL (Staphylococcus aureus) [mm]
O=C(/C=C/C=C/c1ccccc1)c1ccc(N2CCNCC2)cc1	90 (≈ 283 µM)	60 (≈ 188 µM)	75 (≈ 236 µM)	14	9	5	8	16	14	6	10
Cc1cccc(/C=C/C(=O)c2ccc(N3CCNCC3)cc2)c1	6.89 (≈ 22.5 µM)	5.69 (≈ 18.6 µM)	9.94 (≈ 32.4 µM)	24	16	16	20	22	20	22	24
Cc1ccc(/C=C/C(=O)c2ccc(N3CCNCC3)cc2)cc1	8.75 (≈ 28.6 µM)	7.02 (≈ 22.9 µM)	7.66 (≈ 25 µM)	22	22	14	14	14	18	24	16
O=C(/C=C/c1ccc(Cl)cc1)c1cc(Cl)sc1Cl	4.65 (≈ 14.6 µM)	70 (≈ 220 µM)	40 (≈ 126 µM)	22	24	8	14	16	18	14	14
COc1cc(/C=C/C(=O)c2ccc(N3CCNCC3)cc2)cc(OC)c1OC	65 (≈ 170 µM)	75 (≈ 196 µM)	60 (≈ 157 µM)	12	9	9	6	8	12	9	6

More lines, main results first:

MIC50 (Candida albicans [3]) [µg/mL]	MIC50 (Pichia kudriavzevii [5]) [µg/mL]	MIC50 (Nakaseomyces glabratus [6]) [µg/mL]	SMILES	zone of inhibition at 250 µg/mL (Pichia kudriavzevii [1]) [mm]	zone of inhibition at 250 µg/mL (Candida albicans [2]) [mm]	zone of inhibition at 250 µg/mL (Klebsiella pneumoniae) [mm]	zone of inhibition at 250 µg/mL (Proteus vulgaris) [mm]	zone of inhibition at 250 µg/mL (Escherichia coli) [mm]	zone of inhibition at 250 µg/mL (Aspergillus fumigatus) [mm]	zone of inhibition at 250 µg/mL (Nakaseomyces glabratus [4]) [mm]	zone of inhibition at 250 µg/mL (Staphylococcus aureus) [mm]
4.56 (≈ 15.6 µM)	5.38 (≈ 18.4 µM)	7.57 (≈ 25.9 µM)	O=C(/C=C/c1ccccc1)c1ccc(N2CCNCC2)cc1	24	24	18	20	24	22	24	22
2.22 (≈ 7.84 µM)	3.17 (≈ 11.2 µM)	4.65 (≈ 16.4 µM)	O=C(/C=C/c1ccccc1)c1cc(Cl)sc1Cl	26	26	18	22	20	24	26	18
5 (≈ 16 µM)	18.2 (≈ 58 µM)	16.4 (≈ 52.3 µM)	COc1ccc(/C=C/C(=O)c2cc(Cl)sc2Cl)cc1	18	20	16	14	18	22	18	14
9.12 (≈ 28.3 µM)	50 (≈ 155 µM)	16.2 (≈ 50.4 µM)	COc1ccc(/C=C/C(=O)c2ccc(N3CCNCC3)cc2)cc1	14	22	16	14	22	18	18	24
